Reference: ChEMBL document CHEMBL3785029, “Synthesis and Characterization of Fatty Acid Conjugates of Niacin and Salicylic Acid” (J Med Chem, 2016)
The source made the active and inactive calls. No cut-off for these calls is given here.

Columns and labels:
[1] = system: Plasma; assay: Drug metabolism in Sprague-Dawley rat plasma assessed as niacin formation at 300 mg/kg, qd administered through oral gavage for 7 days measured 2 hrs post last dose by LC/MS/MS analysis; format: ADME, organism-based; details: in vivo, BLD = below limit of detection
[2] = system: Liver; assay: Drug metabolism in Sprague-Dawley rat liver assessed as niacin linker metabolite N-(2-aminoethyl)nicotinamide formation at 300 mg/kg, qd administered through oral gavage for 7 days measured 2 hrs post last dose by LC/MS/MS analysis; format: ADME, organism-based; details: in vivo
[3] = system: Plasma; assay: Drug metabolism in Sprague-Dawley rat plasma assessed as linker EPA metabolite (5Z,8Z,11Z,14Z,17Z)-N-(2-aminoethyl)icosa-5,8,11,14,17-pentaenamide formation at 300 mg/kg, qd administered through oral gavage for 7 days measured 2 hrs post last dose by LC/MS/MS analysis; format: ADME, organism-based; details: in vivo
[4] = system: Liver; assay: Drug metabolism in Sprague-Dawley rat liver assessed as linker EPA metabolite (5Z,8Z,11Z,14Z,17Z)-N-(2-aminoethyl)icosa-5,8,11,14,17-pentaenamide formation at 300 mg/kg, qd administered through oral gavage for 7 days measured 2 hrs post last dose by LC/MS/MS analysis; format: ADME, organism-based; details: in vivo
[5] = Cmax in portal vein cannulated Sprague-Dawley rat at 30 mg/kg, po measured up to 140 mins; format: ADME, organism-based; parameters: dose 30 mg/kg, route oral; details: portal vein blood
Summary of the method: (§1)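 Sprague Dawley rats surgically fitted with indwelling jugular vein and portal vein cannulas; oral dosing, then serial blood draws from both portal and jugular veins at 10, 20, 40 min and 1, 2, 4, 6 hr post dose; plasma analysed for parent and metabolites by LC/MS/MS.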

[6] = Cmax in jugular vein cannulated Sprague-Dawley rat at 30 mg/kg, po measured up to 140 mins; format: ADME, organism-based; parameters: dose 30 mg/kg, route oral; details: jugular vein blood; summary of the method: as §1
[7] = system: Rattus norvegicus; assay: Cmax in jugular vein cannulated Sprague-Dawley rat assessed nicotinuric acid at 30 mg/kg, po measured up to 140 mins; format: ADME, organism-based; parameters: dose 30 mg/kg, route oral; details: in vivo; summary of the method: as §1
[8] = system: Mus musculus; assay: Inhibition of PCSK9 levels in po dosed ApoE*3-Leiden mouse plasma administered for 16 weeks; format: functional, organism-based
Summary of the method: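 Transgenic ApoE*3-Leiden mice on high-cholesterol Western-type diet dosed over 16 weeks; plasma PCSK9, total cholesterol, triglycerides and lipoprotein profile (VLDL, LDL) assessed at study end.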

[9] = system: Plasma; assay: Metabolic stability in mouse plasma at 5 uM up to 2 hrs by LC-MS-MS analysis; format: ADME, cell-free
Summary of the method: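 Plasma from each species diluted to 50% with 0.05 M PBS pH 7.4 and prewarmed to 37 °C; compound added at 5 µM final (from DMSO stock diluted in MeOH); triplicate incubations at 37 °C, sampled at 0, 30, 60, 120 min, quenched with acetonitrile containing internal standard, centrifuged, analysed by LC/MS/MS.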

[10] = system: Rattus norvegicus; assay: Cmax in Sprague-Dawley rat assessed as nicotinuric acid at 100 mg/kg, po administered as single dose measured up to 6 hrs post dose by LC/MS/MS analysis; format: ADME, organism-based; parameters: dose 100 mg/kg, route oral; details: in vivo
Summary of the method: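 Single oral dose to Sprague Dawley rats; plasma collected at 0.25, 0.5, 1, 2, 4 and 6 hr; analytes in plasma quantified by LC/MS/MS.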

[11] = Drug metabolism in Sprague-Dawley rat epididymal fat assessed as salicyluric acid formation at 300 mg/kg, po administered for 14 days followed by 7 day washout cycle measured on day 21; format: ADME, organism-based, Epididymal fat pad; details: in vivo
[12] = system: Muscle tissue; assay: Drug metabolism in Sprague-Dawley rat muscle assessed as salicyluric acid formation at 300 mg/kg, po administered for 14 days followed by 7 day washout cycle measured on day 21; format: ADME, organism-based; details: in vivo
[13] = system: Brain; assay: Drug metabolism in Sprague-Dawley rat brain assessed as salicyluric acid formation at 300 mg/kg, po administered for 14 days followed by 7 day washout cycle measured on day 21; format: ADME, organism-based; details: in vivo
[14] = Cmax in Sprague-Dawley rat at 300 mg/kg, po measured up to 24 hrs post dose; format: ADME, organism-based; parameters: dose 300 mg/kg, route oral; details: in vivo
Summary of the method: (§2)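 Single oral dose of 300 mg/kg to Sprague Dawley rats. Plasma collected at 0, 0.5, 1, 2, 4, 8 and 24 hr. Analytes were the parent, the salicylate-linker and linker-DHA metabolites, salicylic acid and salicyluric acid; Cmax and AUClast derived.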

[15] = AUClast in Sprague-Dawley rat at 300 mg/kg, po measured up to 24 hrs post dose; format: ADME, organism-based; parameters: dose 300 mg/kg, time < 24 hr, route oral; details: in vivo; summary of the method: as §2
[16] = Drug uptake in Sprague-Dawley rat epididymal fat at 300 mg/kg, po administered for 7 days measured 4 hrs post dose on day 7; format: ADME, organism-based, Epididymal fat pad; details: read-out: Drug uptake
Summary of the method: (§3)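 Male Sprague Dawley rats, groups of 4, dosed orally at 300 mg/kg once daily for 14 days. Animals killed on days 1, 3, 7 and 14, with plasma, brain, epididymal fat, liver and muscle taken 4 hr after dosing. Parent, salicylic acid and salicyluric acid were measured.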

[17] = Drug uptake in Sprague-Dawley rat muscle at 300 mg/kg, po administered for 7 days measured 4 hrs post dose on day 7; format: ADME, organism-based, Muscle tissue; details: read-out: Drug uptake; summary of the method: as §3
[18] = system: Muscle tissue; assay: Drug metabolism in Sprague-Dawley rat muscle assessed as salicylic acid formation at 300 mg/kg, po administered for 7 days measured 4 hrs post dose on day 7; format: ADME, organism-based; details: in vivo; summary of the method: as §3
[19] = system: Plasma; assay: Drug metabolism in Sprague-Dawley rat plasma assessed as salicyluric acid formation at 300 mg/kg, po administered for 7 days measured 4 hrs post dose on day 7; format: ADME, organism-based; details: in vivo; summary of the method: as §3
[20] = system: Plasma; assay: Drug metabolism in Sprague-Dawley rat plasma assessed as salicylic acid formation at 300 mg/kg, po measured up to 24 hrs post dose; format: ADME, organism-based; details: in vivo; summary of the method: as §2
[21] = Drug uptake in Sprague-Dawley rat epididymal fat at 300 mg/kg, po administered for 14 days followed by 7 day washout cycle measured on day 21; format: ADME, organism-based, Epididymal fat pad; details: in vivo
[22] = system: Brain; assay: Drug uptake in Sprague-Dawley rat brain at 300 mg/kg, po administered for 14 days followed by 7 day washout cycle measured on day 21; format: ADME, organism-based; details: in vivo
[23] = system: Brain; assay: Drug metabolism in Sprague-Dawley rat brain assessed as salicylic acid formation at 300 mg/kg, po administered for 14 days followed by 7 day washout cycle measured on day 21; format: ADME, organism-based; details: in vivo
[24] = system: Plasma; assay: Drug metabolism in Sprague-Dawley rat plasma assessed as (4Z,7Z,10Z,13Z,16Z,19Z)-N-(2-aminoethyl)docosa-4,7,10,13,16,19-hexaenamide formation at 300 mg/kg, po measured up to 24 hrs post dose; details: in vivo

CC/C=C\C/C=C\C/C=C\C/C=C\C/C=C\CCCC(=O)NCCNC(=O)c1cccnc1
Drug metabolism [1]: BLD | Drug metabolism [2]: 10910 ng/g | Drug metabolism [3]: 1.1 ng/mL | Drug metabolism [4]: 8.7 ng/g | Cmax [5]: 418 ng/mL | Cmax [6]: 35 ng/mL | Cmax [7]: 135 ng/mL | inhibition [8]: Active | Stability [9]: Stable | Cmax [10]: 1131 ng/mL

CC/C=C\C/C=C\C/C=C\C/C=C\C/C=C\C/C=C\CCC(=O)NCCNC(=O)c1ccccc1O [EDASALONEXENT]
Drug metabolism [11]: metabolite_notdetected | Drug metabolism [12]: metabolite_notdetected | Drug metabolism [13]: metabolite_notdetected | Cmax [14]: 477 ng/mL | AUC(0-t) at 24 h [15]: 1940 ng·h/mL | concentration at 4 h [16]: 772 ng/g | concentration at 4 h [17]: 425 ng/g | Drug metabolism [18]: 265.73 ng/g | Drug metabolism [19]: 764.41 ng/mL | Drug metabolism [20]: metabolite_detected | Drug uptake [21]: Not Active | Drug uptake [22]: Not Active | Drug metabolism [23]: metabolite_notdetected | Drug metabolism [24]: metabolite_notdetected
